Holding throughout (type): functional
One test relates to K562. Briefly: Growth inhibition of human K562 cells assessed as growth percentage at 10 uM incubated for 48 hrs by sulforhodamine B assay relative to control. Particulars: K562, 48 h, read-out: Activity. In a few lines:
(§1)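 NCI-60 one-dose screen. Cells in RPMI 1640 with 5% FBS and 2 mM L-glutamine, seeded at 5,000–40,000 cells/well according to doubling time, and preincubated overnight at 37 °C, 5% CO2. A time-zero plate was TCA-fixed at drug addition. Compound from DMSO stock, final 10 µM, 48 h; DMSO vehicle controls. Fixation with TCA, 10% final (16% for suspension cells). SRB stain, Tris solubilization, A515. Result given as % growth versus untreated cells.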
For orientation: Sulforhodamine B stains cellular protein and so reports cell mass.

The test system of a further test is TK-10. Briefly: Growth inhibition of human TK10 cells assessed as growth percentage at 10 uM incubated for 48 hrs by sulforhodamine B assay relative to control. The note with it: TK-10, 48 h, read-out: Activity. In a few lines:
(§2)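 NCI-60 single-dose screen. Cells were grown in RPMI 1640 with 5% FBS and 2 mM L-glutamine and plated at 5,000–40,000 cells/well. After an overnight preincubation at 37 °C in 5% CO2, compound was added at a final 10 µM from a DMSO stock, with DMSO/PBS controls. After 48 h, cells were TCA-fixed and stained with 0.4% SRB, and absorbance was read at 515 nm. Growth is given as a percentage of untreated control.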

A further test concerns SK-MEL-5. The experiment in a line: Growth inhibition of human SK-MEL-5 cells assessed as growth percentage at 10 uM incubated for 48 hrs by sulforhodamine B assay relative to control. Particulars: SK-MEL-5, 48 h, read-out: Activity. In a few lines:
as §2

The next test concerns Hs-578T. The experiment in a line: Growth inhibition of human Hs 578T cells assessed as growth percentage at 10 uM incubated for 48 hrs by sulforhodamine B assay relative to control. The note with it: read-out: Activity. In short, it runs like this: as §1
The test system of a further test is A549. Briefly: Growth inhibition of human A549/ATCC cells assessed as growth percentage at 10 uM incubated for 48 hrs by sulforhodamine B assay relative to control. The note with it: A549, 48 h, read-out: Activity. In a few lines:
(§3)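 NCI-60 one-dose screen: cells in RPMI 1640 with 5% FBS and 2 mM L-glutamine, plated at 5,000–40,000 cells/well and preincubated 24 h at 37 °C, 5% CO2. Compound is added from a DMSO stock to a final 10 µM and incubated 48 h. Cells are TCA-fixed and stained with sulforhodamine B, read at 515 nm. Output is % growth versus untreated control, with a time-zero plate.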

In the next test the test system is SW-620. The experiment in a line: Growth inhibition of human SW620 cells assessed as growth percentage at 10 uM incubated for 48 hrs by sulforhodamine B assay relative to control. Particulars: SW-620, 48 h, read-out: Activity. In short, it runs like this:
as §2

Another test concerns MDA-MB-435. Briefly: Growth inhibition of human MDA-MB-435 cells assessed as growth percentage at 10 uM incubated for 48 hrs by sulforhodamine B assay relative to control. Particulars: MDA-MB-435, 48 h, read-out: Activity. In a few lines: as §1
The test system of another test is M14. Briefly: Growth inhibition of human M14 cells assessed as growth percentage at 10 uM incubated for 48 hrs by sulforhodamine B assay relative to control. Particulars: M14, 48 h, read-out: Activity. In short, it runs like this: as §1
In a further test the test system is MCF7. The experiment in a line: Growth inhibition of human MCF7 cells assessed as growth percentage at 10 uM incubated for 48 hrs by sulforhodamine B assay relative to control. The note with it: MCF7, 48 h, read-out: Activity. In a few lines:
as §1

The test system of the next test is HL-60(TB). Briefly: Growth inhibition of human HL-60(TB) cells assessed as growth percentage at 10 uM incubated for 48 hrs by sulforhodamine B assay relative to control. Particulars: HL-60, 48 h, read-out: Activity. In a few lines: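 NCI-60 single-dose screen. Cells in RPMI 1640 with 5% FBS and 2 mM L-glutamine are plated at 5,000–40,000 cells/well and preincubated overnight at 37 °C, 5% CO2. Compound is added from a DMSO stock at 10 µM final for 48 h. Cells are TCA-fixed (suspension cells 16% final) and stained with SRB. Absorbance is read at 515 nm, and percentage growth is calculated against untreated controls with a time-zero plate.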

A further test has as its system CAKI-1. The experiment in a line: Growth inhibition of human Caki1 cells assessed as growth percentage at 10 uM incubated for 48 hrs by sulforhodamine B assay relative to control. The note with it: CAKI-1, 48 h, read-out: Activity. In a few lines:
as §3

The test system of the next test is PC-3. The experiment in a line: Growth inhibition of human PC3 cells assessed as growth percentage at 10 uM incubated for 48 hrs by sulforhodamine B assay relative to control. Particulars: PC-3, 48 h, read-out: Activity. In short, it runs like this:
as §2

A further test has as its system HT-29. Briefly: Growth inhibition of human HT-29 cells assessed as growth percentage at 10 uM incubated for 48 hrs by sulforhodamine B assay relative to control. Particulars: HT-29, 48 h, read-out: Activity. In short, it runs like this: as §1
The test system of a further test is U-251. The experiment in a line: Growth inhibition of human U251 cells assessed as growth percentage at 10 uM incubated for 48 hrs by sulforhodamine B assay relative to control. Particulars: U-251, 48 h, read-out: Activity. In a few lines: as §2
The subject of a further test is MOLT-4. The experiment in a line: Growth inhibition of human MOLT4 cells assessed as growth percentage at 10 uM incubated for 48 hrs by sulforhodamine B assay relative to control. The note with it: MOLT-4, 48 h, read-out: Activity. In short, it runs like this:
as §1

A further test relates to HCT-116. Briefly: Growth inhibition of human HCT116 cells assessed as growth percentage at 10 uM incubated for 48 hrs by sulforhodamine B assay relative to control. Particulars: HCT-116, 48 h, read-out: Activity. In short, it runs like this:
as §3

The test system of a further test is MDA-MB-468. Briefly: Growth inhibition of human MDA-MB-468 cells assessed as growth percentage at 10 uM incubated for 48 hrs by sulforhodamine B assay relative to control. Particulars: MDA-MB-468, 48 h, read-out: Activity. In short, it runs like this: as §1
The test system of a further test is IGROV-1. Briefly: Growth inhibition of human IGROV1 cells assessed as growth percentage at 10 uM incubated for 48 hrs by sulforhodamine B assay relative to control. The note with it: IGROV-1, 48 h, read-out: Activity. In a few lines:
as §1

Another test has as its system CCRF-CEM. Briefly: Growth inhibition of human CCRF-CEM cells assessed as growth percentage at 10 uM incubated for 48 hrs by sulforhodamine B assay relative to control. Particulars: read-out: Activity. In short, it runs like this: as §3
For a further test, the system named is NCI-H226. The experiment in a line: Growth inhibition of human NCI-H226 cells assessed as growth percentage at 10 uM incubated for 48 hrs by sulforhodamine B assay relative to control. Particulars: NCI-H226, 48 h, read-out: Activity. In a few lines:
as §1

Another test relates to COLO 205. The experiment in a line: Growth inhibition of human COLO205 cells assessed as growth percentage at 10 uM incubated for 48 hrs by sulforhodamine B assay relative to control. The note with it: COLO 205, 48 h, read-out: Activity. In a few lines:
as §3

The next test deals with SNB-75. Briefly: Growth inhibition of human SNB75 cells assessed as growth percentage at 10 uM incubated for 48 hrs by sulforhodamine B assay relative to control. The note with it: SNB-75, 48 h, read-out: Activity. In short, it runs like this:
as §2

The test system of the next test is UO-31. The experiment in a line: Growth inhibition of human UO31 cells assessed as growth percentage at 10 uM incubated for 48 hrs by sulforhodamine B assay relative to control. The note with it: UO-31, 48 h, read-out: Activity. In a few lines:
as §2

The subject of another test is SF-539. The experiment in a line: Growth inhibition of human SF539 cells assessed as growth percentage at 10 uM incubated for 48 hrs by sulforhodamine B assay relative to control. Particulars: SF-539, 48 h, read-out: Activity. In short, it runs like this:
as §2

Each structure is given as a SMILES string.

Turning to `CC1=C(C(=O)c2ccccc2)C(c2ccc3c(c2)OCO3)NC(=O)N1` (racemic), the growth at 10 µM in the test with K562 stood at 92.7%; in the test with TK-10, 99%; in the test on SK-MEL-5, 98.8%; in the test with Hs-578T it was 102%; in the test with A549, 101%; with SW-620, 98.5%. The growth at 10 µM amounted to 90.1% in the test with MDA-MB-435; 99.8% with M14; 97.5% in the test with MCF7; 105% in the test with HL-60(TB); 91.1% in the test on CAKI-1; 103% in the test on PC-3. In addition, the growth at 10 µM in the test with HT-29 was 105%; in the test on U-251, 96.5%; with MOLT-4 it was 103%; with HCT-116, 98.9%; with MDA-MB-468, 109%; in the test with IGROV-1, 90.6%. Besides, the growth at 10 µM with CCRF-CEM was 98.5%; in the test on NCI-H226 it was 97.4%; in the test with COLO 205 it was 114%; in the test with SNB-75, 91.4%; in the test with UO-31 it was 80.6%; with SF-539, 99.7%.
`COCCOC(=O)C1=C(C)NC(=O)NC1c1ccc2c(c1)OCO2` (racemic): the growth at 10 µM turned out to be 97.4% with K562; 100% with TK-10; 100% in the test with SK-MEL-5; 103% with Hs-578T; 101% with A549; 97% in the test on SW-620. The growth at 10 µM with MDA-MB-435 was determined as 101%; in the test with M14, 104%; in the test with MCF7, 96.8%; in the test on HL-60(TB), 99.7%; with CAKI-1, 90.4%; with PC-3, 98.8%. Further, the growth at 10 µM with HT-29 is 102%; in the test on U-251, 98.3%; in the test with MOLT-4 it was 101%; with HCT-116 it was 107%; in the test with MDA-MB-468, 106%; with IGROV-1, 103%. In addition, the growth at 10 µM in the test on CCRF-CEM was 99%; in the test with NCI-H226, 98%; in the test with COLO 205 it was 102%; in the test with SNB-75, 89.6%; in the test with UO-31 it was 87.3%; in the test with SF-539, 101%.
Regarding `CC1(C)CC(=O)C2=C(C1)NC(=O)NC2c1ccc2c(c1)OCO2` (racemic), the growth at 10 µM was determined as 108% with K562; 106% in the test on TK-10; 100% in the test with SK-MEL-5; 113% in the test on Hs-578T; 108% with A549; 109% in the test with SW-620. Besides, the growth at 10 µM in the test on MDA-MB-435 was 106%; in the test on M14, 102%; in the test on MCF7 it was 98.3%; in the test with HL-60(TB), 97.6%; in the test on CAKI-1 it was 93.9%; in the test with PC-3, 99.4%. The growth at 10 µM with HT-29 amounted to 114%; in the test on U-251 it was 103%; with MOLT-4, 95.9%; in the test with HCT-116, 101%; with MDA-MB-468, 118%; in the test with IGROV-1, 97.9%. Also, the growth at 10 µM worked out at 111% with CCRF-CEM; 109% in the test with NCI-H226; 125% in the test with COLO 205; 97.5% in the test on SNB-75; 84.6% in the test on UO-31; 106% in the test with SF-539.

The values above are taken from ChEMBL document CHEMBL4406880, “Design, synthesis, and bioactivity of dihydropyrimidine derivatives as kinesin spindle protein inhibitors” (Bioorg Med Chem, 2019).
